# In the library only some 1.8% were active in any assay of this set; here they are far more common.
# M4 ag: CHRM4 agonism in calcium assay. CHO-K1 hM4/Gqi5, Fluo-8 calcium fluorescence; vehicle 0%, full acetylcholine response 100%. actives 0.14% (n = 360,000). AID 624127. P08173. activation, % at 3 µM;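 active means activation above the run mean over all test wells plus 3 SD, cut at about 32% in these data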;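 further: peak over basal fluorescence ratio per well then scaled between controls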
# Target sequence (P08173 whole entry, looked up): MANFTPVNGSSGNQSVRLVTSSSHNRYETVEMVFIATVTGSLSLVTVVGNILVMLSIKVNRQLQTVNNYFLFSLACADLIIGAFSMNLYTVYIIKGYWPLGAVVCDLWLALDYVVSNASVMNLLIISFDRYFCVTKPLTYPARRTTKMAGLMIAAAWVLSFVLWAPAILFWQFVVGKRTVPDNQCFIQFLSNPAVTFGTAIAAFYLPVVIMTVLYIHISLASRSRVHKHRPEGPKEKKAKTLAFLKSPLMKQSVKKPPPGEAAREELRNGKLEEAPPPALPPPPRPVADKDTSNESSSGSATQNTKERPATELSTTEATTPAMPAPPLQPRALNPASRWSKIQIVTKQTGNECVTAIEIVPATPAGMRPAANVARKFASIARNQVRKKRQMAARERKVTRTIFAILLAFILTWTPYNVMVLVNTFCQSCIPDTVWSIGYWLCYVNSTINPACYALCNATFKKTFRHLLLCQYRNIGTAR
# CHRM4 PAM: positive allosteric modulators of human muscarinic M4 receptor; actives 0.4% (n = 360,000); activation, % at 3 µM; CHO-K1 hM4/Gqi5, Fluo-8 calcium fluorescence, ACh EC20; 0% = ACh EC20, 100% = maximal ACh; P08173;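 active means activation above its plate's cutoff, the mean activation of sample wells plus 3 SD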
# CHRM5 antagonist: blocks acetylcholine activation of human M5 receptor. P08912. CHO-hM5 cells, Fluo-8 calcium fluorescence, ACh EC80. inhibition, % at 3 µM. actives 0.59% (n = 360,000). AID 624040;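 active means inhibition above a per-plate cutoff, the mean of that plate's test compounds plus 3 SD, cut at about 27% in these data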
# CHRM4 antagonist: antagonists of human muscarinic M4 receptor (CHRM4); CHO-hM4 cells, ACh EC80, Fluo-8 calcium fluorescence; inhibition, % at 3 µM; actives 0.73% (n = 360,000);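 active means inhibition above its plate's cutoff, the mean inhibition of sample wells plus 3 SD, cut at about 27% in these data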
# CHRM5 agonist: agonists of human muscarinic M5 receptor (CHRM5) | activation, % at 3 µM | AID 624037 | CHO-K1 hM5 cells, Fluo-8 calcium fluorescence; 0% DMSO wells, 100% maximal acetylcholine response | actives 0.19% (n = 360,000) | P08912;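 active means activation above the run's mean over test compounds plus 3 SD, cut at about 23% in these data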;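 further: signal is peak over basal fluorescence ratio across the kinetic read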
# CHRM5 PAM: CHRM5 positive allosteric modulation; P08912; CHO-K1 hM5, Fluo-8 calcium, ACh EC20 PAM; 0% = ACh EC20, 100% = ACh EC100; activation, % at 3 µM; actives 0.3% (n = 360,000);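 active means activation above the run cutoff, the mean activation of all test compounds plus 3 SD, cut at about 18% in these data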
#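 Test system: CHO-K1 hM5 cells / Doses: single-point, 3 µM nominal / Times: Post-acetylcholine fluorescence recording 140 s / Technique: Fluo-8 calcium fluorescence / Measure: Max/basal fluorescence ratio as % of EC20–EC100 ACh window / Benchmarks: low control EC20 acetylcholine (0%), high control EC100 acetylcholine (100%) / Replicates: one well per compound, no replicates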
# Numbers stand for hits; – = inactive; · = not tested or not shown.
SMILES,M4 ag,CHRM4 PAM,CHRM5 antagonist,CHRM4 antagonist,CHRM5 agonist,CHRM5 PAM
Cc1ccc(C)c(NC(=O)CCNC(=O)N2C[C@H]3C[C@@H](C2)c2cccc(=O)n2C3)c1,–,–,–,–,–,–
CC(CC(C#N)(c1ccccc1)c1ccccc1)N(C)C (stereo not drawn),–,–,98.7,90.6,–,–
C[C@]12CCC3C(CC[C@H]4[C@@H](O)[C@H](O)CC[C@]34C)C1CCC2=O (stereo partly drawn),–,–,–,–,–,–
CCCNC(=O)c1c(N)n(Cc2ccc3c(c2)OCO3)c2nc3ccccc3nc12,–,–,–,–,–,–
O=C(c1ccc(Cl)cc1)C1CCCN(Cc2cccc3ncccc23)C1 (stereo not drawn),–,–,34.3,–,–,–
O=C1OC(c2ccc(Br)cc2)=N/C1=C\N1CC2CC(C1)c1cccc(=O)n1C2 (stereo not drawn),–,–,–,–,–,–
CC(=O)c1ccc(-c2ccccc2)cc1,–,–,–,–,–,–
COc1ccc2[nH]c(C)c(CCNCc3cc(OC)c(OC)c(OC)c3)c2c1,–,–,–,–,–,–
COC(=O)C1=C(c2ccccc2)C[C@@H]2CC[C@H]1N2C(=O)NCCS(C)=O (stereo partly drawn),–,–,–,–,–,–
CN(C)c1ccc(-[n+]2c(-c3ccccc3)cc(-c3ccccc3)cc2-c2ccccc2)cc1,–,–,78,56,–,–
CCC(C)NC(=O)c1c(N)n(Cc2ccc3c(c2)OCO3)c2nc3ccccc3nc12 (stereo not drawn),–,–,–,–,–,19
c1ccc(-c2cc(-c3ccccc3)[n+](-c3ccccc3)c(-c3ccccc3)c2)cc1,–,–,48,73,–,–
CCOC(=O)c1cccc(-[n+]2c(-c3ccccc3)cc(-c3ccccc3)cc2-c2ccccc2)c1,–,–,–,27,–,–
Cc1ccc(-c2cc(-c3ccccc3)cc(-c3ccccc3)[n+]2-c2ccccc2)cc1,–,–,49,79,–,–
C#CC[N+]1(C)[C@@H]2CC[C@H]1CC(OC(=O)C(CO)c1ccccc1)C2 (stereo partly drawn),–,–,98.0,99.0,–,–
Cc1nc2ccccc2c(=O)n1-c1cccc(C(F)(F)F)c1,–,–,–,–,–,–
COc1ccc(CN2C(=O)NC(=O)/C(=C/c3ccoc3)C2=O)cc1,–,–,–,–,29,–
O=S(=O)(c1cc(Cl)cc(Cl)c1)N1Cc2cc(-c3ccccc3)ccc2-n2nncc2C1,–,–,–,–,–,–
CC(C)C[C@@H]1COc2cccc(N3CCN(C)CC3)c2S(=O)(=O)N1,–,–,99,71,–,–
O=C1OC(c2ccc(Cl)cc2)=N/C1=C\N1CC2CC(C1)c1cccc(=O)n1C2 (stereo not drawn),–,–,–,–,–,22.0
COc1ccccc1N1C(=O)NC(=O)C(CCc2ccncc2)(CCc2ccncc2)C1=O,–,–,–,–,–,27.6
COc1ccc(C(=O)C2CCCN(CC3CCCCC3)C2)cc1OC (stereo not drawn),–,–,–,34,–,–
CCCCn1c(=O)c(C(=O)Nc2ncccc2C)c(O)c2ccccc21,33.4,–,–,–,–,–
OCC[N+]12CCC(CC1)C(C(O)(c1ccccc1)c1ccccc1)C2 (stereo not drawn),–,–,–,–,–,–
COC(=O)C1=C(c2cccc(NC(C)=O)c2)C[C@@H]2CC[C@H]1N2C,–,–,–,–,–,–
CCCC[N+]12CCC(CC1)C(=C(c1ccccc1)c1ccccc1)C2,–,–,72.0,56.9,–,–
CC1CCN(C(CC(=O)c2ccccc2)C(=O)c2ccccc2)CC1 (stereo not drawn),–,–,–,–,–,–
O=C(N/N=C/C1C(=O)NC(=S)N(c2ccccc2)C1=O)c1cc(Br)c(O)c(Br)c1 (stereo not drawn),–,–,30,–,–,–
CN(C)CC#CCC(O)(c1ccccc1)C1CCCC1 (stereo not drawn),–,–,94.3,87.2,–,–

# Assay outcomes deposited in PubChem by The Scripps Research Institute Molecular Screening Center.
